Measurements as given in ChEMBL document CHEMBL1144782, “Isoindolo[2,1-a]quinoxaline derivatives, novel potent antitumor agents with dual inhibition of tubulin polymerization and topoisomerase I” (2008).
Values joined by “and” are separate entries in the source; they are usually repeats but may differ in a detail not shown here. Equal entries are not always repeated.

System: NCI-H23
Test: Antitumor activity against human NCI-H23 cells
Type: functional
Details: not given
How it was run: (§1)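 Run by the NCI in its in vitro disease-oriented screen of about 60 human tumour cell lines. For each line it reports pGI50 (50% net growth inhibition), pTGI (total growth inhibition) and pLC50 (50% net cell death), each as –log molar concentration. Where an effect was not reached within the tested range, the highest tested concentration was used.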

SMILES | GI50 [µM] | LC50 (50% net cell kill) [µM]
Cc1cc2[nH]c(=O)c3c4ccccc4cn3c2cc1C | 14.8 | 69.2

Same assay, conditions: read-out: pTGI (converted)

SMILES | TGI [µM]
Cc1cc2[nH]c(=O)c3c4ccccc4cn3c2cc1C | 32.4

System: HCC 2998
Test: Antitumor activity against human HCC2998 cells
Type: functional
Details: not given
How it was run: as §1

SMILES | GI50 [µM] | LC50 [µM]
Cc1cc2[nH]c(=O)c3c4ccccc4cn3c2cc1C | 4.07 | 50.1

Same assay, conditions: read-out: pTGI (converted)

SMILES | TGI [µM]
Cc1cc2[nH]c(=O)c3c4ccccc4cn3c2cc1C | 16.6

System: HCT-15
Test: Antitumor activity against human HCT15 cells
Type: functional
Details: not given
How it was run: as §1

SMILES | GI50 [µM]
Cc1cc2[nH]c(=O)c3c4ccccc4cn3c2cc1C | 6.17

Same assay, conditions: read-out: Log LC50 (the source's name) (converted)

SMILES | CC50 [µM]
Cc1cc2[nH]c(=O)c3c4ccccc4cn3c2cc1C | 61.7

Same assay, conditions: read-out: pTGI (converted)

SMILES | TGI [µM]
Cc1cc2[nH]c(=O)c3c4ccccc4cn3c2cc1C | 21.9

System: U-251
Test: Antitumor activity against human U251 cells
Type: functional
Details: not given
How it was run: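 NCI 60-cell-line screen. Parameters were GI50 (50% net growth inhibition), TGI and LC50, each reported as –log molar concentration. Where an effect was not reached within the tested range, the highest tested concentration was used in the calculation.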

SMILES | GI50 [µM]
Cc1cc2[nH]c(=O)c3c4ccccc4cn3c2cc1C | 4.07

Same assay, conditions: read-out: Log LC50 (the source's name) (converted)

SMILES | CC50 [µM]
Cc1cc2[nH]c(=O)c3c4ccccc4cn3c2cc1C | 47.9

Same assay, conditions: read-out: pTGI (converted)

SMILES | TGI [µM]
Cc1cc2[nH]c(=O)c3c4ccccc4cn3c2cc1C | 14.1

System: DU-145
Test: Antitumor activity against human DU145 cells
Type: functional
Details: not given
How it was run: as §1

SMILES | GI50
Cc1cc2[nH]c(=O)c3c4ccccc4cn3c2cc1C | 13.8 µM and 30.2 µM

Same assay, conditions: Homo sapiens, DU-145; read-out: Log LC50 (the source's name) (converted)

SMILES | CC50 [µM]
Cc1cc2[nH]c(=O)c3c4ccccc4cn3c2cc1C | 64.6

System: 786-0
Test: Antitumor activity against human 786-0 cells
Type: functional
Details: not given
How it was run: as §1

SMILES | GI50 [µM]
Cc1cc2[nH]c(=O)c3c4ccccc4cn3c2cc1C | 10.7

Same assay, conditions: read-out: Log LC50 (the source's name) (converted)

SMILES | CC50 [µM]
Cc1cc2[nH]c(=O)c3c4ccccc4cn3c2cc1C | 47.9

Same assay, conditions: read-out: pTGI (converted)

SMILES | TGI [µM]
Cc1cc2[nH]c(=O)c3c4ccccc4cn3c2cc1C | 22.9

System: HCT-116
Test: Antitumor activity against human HCT116 cells
Type: functional
Details: not given
How it was run: as §1

SMILES | GI50 [µM] | LC50 [µM]
Cc1cc2[nH]c(=O)c3c4ccccc4cn3c2cc1C | 1.58 | 6.17

Same assay, conditions: read-out: pTGI (converted)

SMILES | TGI [µM]
Cc1cc2[nH]c(=O)c3c4ccccc4cn3c2cc1C | 3.09

System: OVCAR-5
Test: Antitumor activity against human OVCAR5 cells
Type: functional
Details: not given
How it was run: as §1

SMILES | GI50 [µM] | LC50 (50% net cell death) [µM]
Cc1cc2[nH]c(=O)c3c4ccccc4cn3c2cc1C | 13.8 | 55

Same assay, conditions: read-out: pTGI (converted)

SMILES | TGI [µM]
Cc1cc2[nH]c(=O)c3c4ccccc4cn3c2cc1C | 27.5

System: OVCAR-4
Test: Antitumor activity against human OVCAR4 cells
Type: functional
Details: not given
How it was run: as §1

SMILES | GI50 [µM] | LC50 (50% net cell kill) [µM]
Cc1cc2[nH]c(=O)c3c4ccccc4cn3c2cc1C | 13.5 | 56.2

Same assay, conditions: read-out: pTGI (converted)

SMILES | TGI [µM]
Cc1cc2[nH]c(=O)c3c4ccccc4cn3c2cc1C | 27.5

System: RPMI-8226
Test: Antitumor activity against human RPMI8226 cells
Type: functional
Details: not given
How it was run: as §1

SMILES | GI50 [µM]
Cc1cc2[nH]c(=O)c3c4ccccc4cn3c2cc1C | 6.76

Same assay, conditions: read-out: Log LC50 (the source's name) (converted)

SMILES | CC50 [µM]
Cc1cc2[nH]c(=O)c3c4ccccc4cn3c2cc1C | > 100

Same assay, conditions: read-out: pTGI (converted)

SMILES | TGI [µM]
Cc1cc2[nH]c(=O)c3c4ccccc4cn3c2cc1C | 29.5

System: NCI/ADR-RES
Test: Antitumor activity against human NCI/ADR-RES cells
Type: functional
Details: not given
How it was run: as §1

SMILES | GI50 [µM] | LC50 [µM]
Cc1cc2[nH]c(=O)c3c4ccccc4cn3c2cc1C | 13.5 | 74.1

Same assay, conditions: read-out: pTGI (converted)

SMILES | TGI [µM]
Cc1cc2[nH]c(=O)c3c4ccccc4cn3c2cc1C | 31.6

System: NCI-H460
Test: Antitumor activity against human NCI-H460 cells
Type: functional
Details: not given
How it was run: as §1

SMILES | GI50 [µM]
Cc1cc2[nH]c(=O)c3c4ccccc4cn3c2cc1C | 4.47
